From ChEMBL document CHEMBL1147109, “Genetic elements carrying erm(B) in Streptococcus pyogenes and association with tet(M) tetracycline resistance gene” (2007)
Converted amounts (≈) assume the structure as drawn.

Legend:
Streptococcus pyogenes [1] = assay: Antimicrobial activity against erythromycin-resistant Streptococcus pyogenes B-83 transconjugated with erm(B) and tet(M) genes; type: functional
Method in brief: (§1)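 Transconjugants came from membrane-filter mating of the donor strain into recipient S. pyogenes 12RF (rifampin- and fusidic acid-resistant), done at least three times, and were confirmed by PCR to carry erm(B) and tet(M). MICs were then determined by broth microdilution to CLSI recommendations, with S. pneumoniae ATCC 49619 as quality control.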

Streptococcus pyogenes [2] = assay: Antimicrobial activity against erythromycin-resistant Streptococcus pyogenes C-105 transconjugated with erm(B) and tet(M) genes; type: functional; method in brief: as §1
Streptococcus pyogenes [3] = assay: Antimicrobial activity against tetracyclin-resistant Streptococcus pyogenes C-105 transconjugated with erm(B) and tet(M) genes; type: functional; method in brief: as §1
Streptococcus pyogenes [4] = assay: Antimicrobial activity against erythromycin-resistant Streptococcus pyogenes E-115 transconjugated with erm(B) and tet(M) genes; type: functional; method in brief: as §1
Streptococcus pyogenes [5] = assay: Antimicrobial activity against erythromycin-resistant Streptococcus pyogenes D-112 transconjugated with erm(B) and tet(M) genes; type: functional; method in brief: as §1
Streptococcus pyogenes [6] = assay: Antimicrobial activity against erythromycin-resistant Streptococcus pyogenes A-3 transconjugated with erm(B) and tet(M) genes; type: functional; method in brief: as §1
Streptococcus pyogenes [7] = assay: Antimicrobial activity against tetracycline-susceptible Streptococcus pyogenes iMLS-A isolate expressing erm(B); type: functional
Method in brief: (§2)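 Broth microdilution MICs per CLSI against clinical S. pyogenes isolates carrying erm(B); S. pneumoniae ATCC 49619 as quality control. For some isolates, tetracycline MICs were also read after induction: colonies from overnight brain heart infusion agar were grown on brain heart infusion agar with or without subinhibitory tetracycline (0.05 μg/ml), harvested within 20 h, then tested.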

Streptococcus pyogenes [8] = assay: Antimicrobial activity against tetracycline-resistant Streptococcus pyogenes cMLS isolate C expressing tet(M), Xis, tnpA, tnpR gene
Streptococcus pyogenes [9] = assay: Antimicrobial activity against tetracyclin-resistant Streptococcus pyogenes cMLS isolate expressing erm(B); type: functional
Method in brief: (§3)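 Broth microdilution MICs run to CLSI recommendations on clinical erm(B)-carrying S. pyogenes isolates, with S. pneumoniae ATCC 49619 as quality control. In some isolates, tetracycline MICs were also measured on cells grown for no longer than 20 h on brain heart infusion agar, with or without subinhibitory tetracycline (0.05 μg/ml).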

Streptococcus pyogenes [10] = assay: Antimicrobial activity against tetracycline-susceptible Streptococcus pyogenes cMLS isolate expressing erm(B); type: functional; method in brief: as §2
Streptococcus pyogenes [11] = assay: Antimicrobial activity against tetracycline-susceptible Streptococcus pyogenes cMLS isolate D expressing tet(M), Xis, tnpA, tnpR gene; type: functional; method in brief: as §2
Streptococcus pyogenes [12] = assay: Antimicrobial activity against Streptococcus pyogenes iMLS-A isolate A expressing tet(M), tndX gene; type: functional; method in brief: as §2
Streptococcus pyogenes [13] = assay: Antimicrobial activity against tetracycline-susceptible Streptococcus pyogenes cMLS isolate F; type: functional; method in brief: as §2
Streptococcus pyogenes [14] = assay: Antimicrobial activity against Streptococcus pyogenes cMLS isolate B expressing tet(M), int, Xis gene; type: functional; method in brief: as §3
Streptococcus pyogenes [15] = assay: Antimicrobial activity against tetracycline-susceptible Streptococcus pyogenes cMLS isolate G expressing tnpA, tnpR gene; type: functional; method in brief: as §2
Streptococcus pyogenes [16] = assay: Antimicrobial activity against tetracycline-susceptible Streptococcus pyogenes cMLS isolate E expressing tet(M), tndX gene; type: functional; method in brief: as §2

Structure (SMILES)	MIC (Streptococcus pyogenes [1])	MIC (Streptococcus pyogenes [2])	MIC (Streptococcus pyogenes [3])	MIC (Streptococcus pyogenes [4])	MIC (Streptococcus pyogenes [5])	MIC (Streptococcus pyogenes [6])	MIC (Streptococcus pyogenes [7])	MIC (Streptococcus pyogenes [8])	MIC (Streptococcus pyogenes [9])	MIC (Streptococcus pyogenes [10])	MIC (Streptococcus pyogenes [11])	MIC (Streptococcus pyogenes [12])	MIC (Streptococcus pyogenes [13])	MIC (Streptococcus pyogenes [14])	MIC (Streptococcus pyogenes [15])	MIC (Streptococcus pyogenes [16])
CC[C@H]1OC(=O)[C@H](C)[C@@H](O[C@H]2C[C@@](C)(OC)[C@@H](O)[C@H](C)O2)[C@H](C)[C@@H](O[C@@H]2O[C@H](C)C[C@H](N(C)C)[C@H]2O)[C@](C)(O)C[C@@H](C)C(=O)[C@H](C)[C@@H](O)[C@]1(C)O [ERYTHROMYCIN]	> 128 µg/mL	> 128 µg/mL	> 128 µg/mL	> 128 µg/mL	> 128 µg/mL	> 128 µg/mL										
CN(C)[C@@H]1C(O)=C(C(N)=O)C(=O)[C@@]2(O)C(O)=C3C(=O)c4c(O)cccc4[C@@](C)(O)[C@H]3C[C@@H]12 [TETRACYCLINE]	32 µg/mL (≈ 72 µM)	32 µg/mL (≈ 72 µM)	32 µg/mL (≈ 72 µM)	0.25 µg/mL (≈ 0.563 µM)	0.25 µg/mL (≈ 0.563 µM)	0.25 µg/mL (≈ 0.563 µM)	≤ 0.125 µg/mL	32 µg/mL (≈ 72 µM)	32 µg/mL (≈ 72 µM)	≤ 0.125 µg/mL	0.125 µg/mL (≈ 0.281 µM)	0.125 µg/mL (≈ 0.281 µM)	0.125 µg/mL (≈ 0.281 µM)	32 µg/mL (≈ 72 µM)	0.125 µg/mL (≈ 0.281 µM)	0.125 µg/mL (≈ 0.281 µM)
